# According to PMC8370243 (Antimicrobial Agents and Chemotherapy, 2021):
# Where two headings read alike, the source gives them in different places.
# Key:
# [1] = Concentration-response cell viability assay, Vero E6 cells; assay type: cell-based, African green monkey; details: African green monkey, noninfected, CC50, Vero E6 cells
# SARS-CoV-2 [2] = assay type: cell-based; details: Vero E6 cells, 46 to 50 h
# SARS-CoV-2 [3] = assay type: cell-based
# Vero E6 cells = experiment: Concentration-response cell viability assay, Vero E6 cells; assay type: cell-based, African green monkey; details: noninfected
# A549-hACE2 cells = experiment: Concentration-response cell viability assay, A549-hACE2 cells; assay type: cell-based, human; details: noninfected
# SARS-CoV-2 [4] = details: cited from earlier work
# SARS-CoV-2 [5] = experiment: Short-term assay for interactions of PIs and remdesivir, Vero E6 cells; assay type: cell-based; details: for residual infectivity: Vero E6, treatment condition 3; for interaction with remdesivir (method of Chou and Talalay, CompuSyn): Vero E6 and A549-hACE2 data sets
# SARS-CoV-2 [6] = assay type: cell-based; remark: listed apart in the source
# [7] = Concentration-response cell viability assay, Huh7.5 cells; assay type: cell-based, human; details: human, noninfected
# How it was run: (§1)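 Huh7.5 hepatoma cells in DMEM/10% heat-inactivated FBS with penicillin/streptomycin, plated at 9,000 cells/well. The following day, noninfected cultures received test compound dilution series (DMSO-dissolved) or DMSO alone. Incubation was 70–74 h, then CellTiter 96 Aqueous One reagent for 1–3 h at 37°C, 5% CO₂, and absorbance at 492 nm. Each concentration had 2–4 replicate wells, normalised to the mean of 12 untreated control wells on each plate.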
# [8] = Concentration-response cell viability assay, A549-hACE2 cells; assay type: cell-based, human; details: human, noninfected
# SARS-CoV-2 [9] = assay type: cell-based; details: Vero E6
# SARS-CoV-2 [10] = assay type: cell-based; details: A549-hACE2
# Huh7.5 cells = experiment: Concentration-response cell viability assay, Huh7.5 cells; assay type: cell-based, human; details: noninfected
# How it was run: as §1
# [11] = rats; single oral administration; cited from earlier work
# [12] = clinical phase 1 trials; cited from earlier work
# [13] = A549-hACE2 cells, […], 46 to 50 h
# [14] = Severe acute respiratory syndrome coronavirus 2
# [15] = Severe acute respiratory syndrome coronavirus 2, Huh7.5
compound,measurement,setting,value
"COc1ccc2c(O[C@@H]3C[C@H]4C(=O)N[C@]5(C(=O)NS(=O)(=O)C6CC6)C[C@H]5/C=C\CCCCC[C@H](CC(=O)N5CCCC(F)(F)C5)C(=O)N4C3)cc(-c3nc(C(C)C)cs3)nc2c1C [Deldeprevir, deldeprevir]",CC50,[1],56 µM
voxilaprevir,EC50,SARS-CoV-2 [2],> 27 µM
same,EC50,SARS-CoV-2 [3]; [13],10 µM
same,CC50,Vero E6 cells,72 µM
same,CC50,A549-hACE2 cells,81 µM
same,EC50,SARS-CoV-2 [4]; A549-hACE2 cell line,> 10 µM
"CC[C@@H]1C[C@]1(NC(=O)[C@@H]1C[C@@H]2CN1C(=O)[C@H](C(C)(C)C)NC(=O)OCC(C)(C)CCCCc1cccc3c1CN(C3)C(=O)O2)C(=O)NS(=O)(=O)C1CC1 [Vaniprevir, vaniprevir]",CC50,Vero E6 cells,171 µM
"CCC(CC)COC(=O)[C@H](C)N[P@](=O)(OC[C@H]1O[C@@](C#N)(c2ccc3c(N)ncnn23)[C@H](O)[C@@H]1O)Oc1ccccc1 [Remdesivir, remdesivir]",EC50,SARS-CoV-2 [3]; [14],0.1 µM
same,residual infectivity,SARS-CoV-2 [5]; 0.6 μM remdesivir singly,83%
same,residual infectivity,SARS-CoV-2 [5]; 1.7 μM remdesivir singly,47%
"CCC[C@H](NC(=O)[C@@H]1[C@H]2CCC[C@H]2CN1C(=O)[C@@H](NC(=O)[C@@H](NC(=O)c1cnccn1)C1CCCCC1)C(C)(C)C)C(=O)C(=O)NC1CC1 [Telaprevir, telaprevir]",CC50,[1],> 432 µM
"CC(C)(C)NC(=O)N[C@H](C(=O)N1C[C@H]2[C@@H]([C@H]1C(=O)NC(CC1CCC1)C(=O)C(N)=O)C2(C)C)C(C)(C)C (stereo partly shown) [Boceprevir, boceprevir]",EC50,SARS-CoV-2 [2],44 µM
same,EC50,SARS-CoV-2 [6]; [15],42 µM
same,EC50,SARS-CoV-2 [3]; [14],20 µM
same,CC50,[1],> 1210 µM
same,CC50,[7],701 µM
same,CC50,[8],> 1210 µM
same,residual infectivity,SARS-CoV-2 [5]; 17.4 μM boceprevir singly,79%
same,"interaction with remdesivir (method of Chou and Talalay, CompuSyn)",SARS-CoV-2 [5],primarily antagonistic
same,viral RNA titers in supernatant,SARS-CoV-2 [9]; 3-fold EC50 boceprevir,decreased to values around the lower limit of quantification
same,viral suppression (immunostaining),"SARS-CoV-2 [9]; 3-fold EC50 boceprevir, […], follow-up 9 days",sustained viral suppression
same,viral RNA titers in supernatant,SARS-CoV-2 [9]; 5-fold EC50 boceprevir,decreased to values around the lower limit of quantification
same,viral suppression (immunostaining),"SARS-CoV-2 [9]; 5-fold EC50 boceprevir, […], follow-up 17 days",sustained viral suppression
same,effect on viral spread (viral RNA titers),SARS-CoV-2 [10]; 1- to 5-fold EC50 boceprevir,minor impact
same,effect on viral spread (viral RNA titers),SARS-CoV-2 [10]; 1-fold EC50 PI singly,no to little effect
same,effect on viral spread (viral RNA titers),"SARS-CoV-2 [10]; 8-fold EC50 boceprevir, observation period 13 days",viral suppression
"C=C[C@@H]1C[C@]1(NC(=O)[C@@H]1C[C@@H]2CN1C(=O)[C@H](C(C)(C)C)NC(=O)O[C@@H]1C[C@H]1CCCCCc1nc3ccc(OC)cc3nc1O2)C(=O)NS(=O)(=O)C1CC1.O [Grazoprevir, grazoprevir]",EC50,SARS-CoV-2 [2],42 µM
same,EC50,"SARS-CoV-2 [6]; Huh7.5 cells, […], 70 to 74 h",20 µM
same,EC50,SARS-CoV-2 [3]; [13],26 µM
same,CC50,Vero E6 cells,239 µM
same,CC50,Huh7.5 cells,133 µM
same,CC50,A549-hACE2 cells,125 µM
same,"interaction with remdesivir (method of Chou and Talalay, CompuSyn)",SARS-CoV-2 [5],primarily synergistic
same,infected culture cells,"SARS-CoV-2 [9]; 1-fold EC50 PI, […]",90%
same,effect on viral spread (viral RNA titers),SARS-CoV-2 [10]; 1-fold EC50 PI singly,no to little effect
"CC(C)(C)[C@@H]1NC(=O)O[C@@H]2CCC[C@H]2OC/C=C/C(F)(F)c2nc3ccccc3nc2O[C@@H]2C[C@@H](C(=O)N[C@]3(C(=O)NS(=O)(=O)C4(C)CC4)C[C@H]3C(F)F)N(C2)C1=O [Glecaprevir, glecaprevir]",EC50,SARS-CoV-2 [3]; [14],> 94 µM
same,CC50,Vero E6 cells,> 268 µM
same,CC50,[8],> 268 µM
"Cc1cnc(C(=O)N[C@H]2CCCCC/C=C\[C@@H]3C[C@@]3(C(=O)NS(=O)(=O)C3CC3)NC(=O)[C@@H]3C[C@@H](Oc4nc5ccccc5c5ccccc45)CN3C2=O)cn1 [Paritaprevir, paritaprevir]",CC50,Vero E6 cells,123 µM
same,"interaction with remdesivir (method of Chou and Talalay, CompuSyn)",SARS-CoV-2 [5],primarily synergistic
"COc1ccc2c(O[C@@H]3C[C@H]4C(=O)N[C@]5(C(=O)NS(=O)(=O)C6CC6)C[C@H]5/C=C\CCCCN(C)C(=O)[C@@H]4C3)cc(-c3nc(C(C)C)cs3)nc2c1C [Simeprevir, simeprevir]",EC50,SARS-CoV-2 [6]; [15],14 µM
same,EC50,SARS-CoV-2 [3]; [14],9 µM
same,CC50,[1],59 µM
same,CC50,[7],33 µM
same,CC50,[8],56 µM
same,residual infectivity,SARS-CoV-2 [5]; 11.1 μM simeprevir singly,100%
same,effect on viral spread (viral RNA titers),SARS-CoV-2 [10]; 1-fold EC50 PI singly,no to little effect
same,concentration in the intestine relative to plasma,[11],up to 128 fold
same,concentrations in other tissues relative to plasma,[11],roughly equal to plasma concentrations
same,EC50,SARS-CoV-2 [4]; human lung cells,1 µM
"CC(C)(C)OC(=O)N[C@H]1CCCCC/C=C\[C@@H]2C[C@@]2(C(=O)NS(=O)(=O)C2CC2)NC(=O)[C@@H]2C[C@@H](OC(=O)N3Cc4cccc(F)c4C3)CN2C1=O [Danoprevir, danoprevir]",CC50,Vero E6 cells,> 243 µM
"C=C[C@@H]1C[C@]1(NC(=O)[C@@H]1C[C@@H](Oc2ncc(OC)c3ccc(Cl)cc23)CN1C(=O)[C@@H](NC(=O)OC(C)(C)C)C(C)(C)C)C(=O)NS(=O)(=O)C1CC1 [Asunaprevir, asunaprevir]",CC50,[1],263 µM
CCCCCOc1ccc(NC(=S)NC(=O)c2cccnc2)cc1C(F)(F)F [ACH-806],EC50,SARS-CoV-2 [2],46 µM
same,CC50,Vero E6 cells,> 429 µM
same,adverse finding that halted development,[12],reversible nephrotoxicity
"CCCC[C@H](NC(=O)[C@@H]1[C@@H]2[C@H](CN1C(=O)[C@@H](NC(=O)NC1(CS(=O)(=O)C(C)(C)C)CCCCC1)C(C)(C)C)C2(C)C)C(=O)C(=O)NC1CC1 [Narlaprevir, narlaprevir]",EC50,SARS-CoV-2 [2],37 µM
same,CC50,[1],269 µM
same,"interaction with remdesivir (method of Chou and Talalay, CompuSyn)",SARS-CoV-2 [5],primarily antagonistic
